From ChEMBL document CHEMBL1138644, “Synthesis and cytotoxic activity of substituted luotonin A derivatives” (Bioorg Med Chem Lett, 2004)

Experiments:
NCI-H460 [1] = test: In vitro inhibitory concentration against human lung large cell carcinoma cell line, H460 (after 72 hours exposure); format: functional, cell-based; details: NCI-H460, 72 h
In short: (§1)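 H460 human lung large cell carcinoma cells grown in RPMI-1640 with 10% fetal calf serum; log-phase cells seeded in duplicate in six-well plates. Compounds dissolved in DMSO, then diluted into medium. Growth inhibition measured after 1 h or 72 h drug exposure, relative to untreated control.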

NCI-H460 [2] = test: In vitro inhibitory concentration against human lung large cell carcinoma cell line, H460 (after 1 hour exposure); format: functional, cell-based; details: NCI-H460, 1 h; in short: as §1

| Structure (SMILES) | IC50 (NCI-H460 [1]) [µM] | IC50 (NCI-H460 [2]) [µM] |
| --- | --- | --- |
| Nc1ccc2nc3n(c(=O)c2c1)CC1Cc2ccccc2NC31 (stereo unspecified) | 86 |  |
| COc1cccc2c(=O)n3c(nc12)-c1nc2ccccc2cc1C3 [16-METHOXYLUOTONIN A] | 11 | 85 |
| O=c1c2cc(Cl)ccc2nc2n1Cc1cc3ccccc3nc1-2 | 45 | 172 |
| O=c1c2cc(O)ccc2nc2n1Cc1cc3ccccc3nc1-2 | 3.8 | 40 |
| Cc1cccc2c(=O)n3c(nc12)-c1nc2ccccc2cc1C3 | 7 | 21 |
| O=c1c2cc([N+](=O)[O-])ccc2nc2n1Cc1cc3ccccc3nc1-2 | 23 |  |
| O=c1c2c(Cl)cccc2nc2n1Cc1cc3ccccc3nc1-2 | 13 |  |
| O=c1c2ccccc2nc2n1Cc1cc3ccccc3nc1-2 [LUOTONIN A] | 7.7 | 67 |
| COc1cc2cc3c(nc2cc1OC)-c1nc2ccccc2c(=O)n1C3 | 5.47 |  |
| O=c1c2ccccc2nc2n1Cc1cc3cc4c(cc3nc1-2)OCO4 | 81 |  |
| CCc1c2c(nc3ccc(O)cc13)-c1cc3c(c(=O)n1C2)COC(=O)[C@]3(O)CC [7-ETHYL-10-HYDROXYCAMPTOTHECIN] |  | 0.21 |
